From ChEMBL document CHEMBL2057104, “Identification of myricetin and scutellarein as novel chemical inhibitors of the SARS coronavirus helicase, nsP13” (Bioorg Med Chem Lett, 2012)
Calls of active or inactive are those of the source.

Experiments:
[1] = tested on: Severe acute respiratory syndrome-related coronavirus; test: Inhibition of SARS coronavirus nsP13 helicase activity expressed in Escherichia coli Rosetta assessed inhibition of DNA unwinding activity at 10 uM by FRET assay
Procedure, shortened: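 FRET dsDNA-unwinding assay using fluorescein/TAMRA-labelled duplex. When nsP13 unwinds the duplex, fluorescein emission is unquenched. Compound was added to the unwinding reaction at 10 µM, and fluorescence was read at 535 nm.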

Hepacivirus hominis [2] = test: Inhibition of HCV NS3 helicase overexpressed in Escherichia coli BL21(DE3) assessed as inhibition of DNA unwinding activity at 10 uM by FRET assay
Hepacivirus hominis [3] = test: Inhibition of HCV NS3 helicase ATP hydrolysis activity overexpressed in Escherichia coli BL21(DE3) assessed as inhibition of inorganic phosphate release by AM/MG-based colometric analysis in the presence of M13 ssDNA

Measured: inhibition

COc1c(O)cc2oc3cc(O)c(CC=C(C)C)c(O)c3c(=O)c2c1CC=C(C)C
inactive: all assays above

O=c1cc(-c2ccccc2)oc2cc(O)c(O)c(O)c12
inactive: all assays above

C[C@H]1[C@H](C)CC[C@]2(C(=O)O)CC[C@]3(C)C(=CC[C@@H]4[C@@]5(C)CC[C@H](O)C(C)(C)[C@@H]5CC[C@]43C)[C@H]12
inactive: all assays above

CC[C@H](CC[C@@H](C)[C@H]1CC[C@H]2[C@@H]3CC=C4C[C@@H](O)CC[C@]4(C)[C@H]3CC[C@]12C)C(C)C
inactive: all assays above

O=c1cc(-c2ccccc2)oc2cc(O)cc(O)c12
inactive: all assays above

C/C=C(/C)C(=O)O[C@H]1Cc2c(cc3oc(C)cc(=O)c3c2O)OC1(C)C
inactive: all assays above

C/C=C(/C)C(=O)O[C@H]1Cc2c(cc3oc(CO)cc(=O)c3c2O)OC1(C)C
inactive: all assays above

C=C(C)C(C)CC[C@@H](C)[C@H]1CC[C@@]2(C)[C@@H]3CC[C@H]4C(C)(C)C(=O)CC[C@]4(C)C3=CC[C@]12C (some centres undefined)
inactive: all assays above

O=c1c(O[C@@H]2O[C@H](CO)[C@H](O)[C@H](O)[C@H]2O)c(-c2ccc(O)c(O)c2)oc2cc(O)cc(O)c12
inactive: all assays above

CC1(C)CC[C@]2(C(=O)O)CC=C3[C@]4(C)CC[C@H]5C(C)(C)[C@@H](O)CC[C@]5(C)[C@H]4CC[C@@]3(C)[C@@H]2C1
inactive: all assays above

COc1c2c(cc3oc(CO[C@@H]4O[C@H](CO)[C@@H](O)[C@H](O)[C@H]4O)cc(=O)c13)O[C@H](C(C)(C)O)C2
inactive: all assays above

COc1ccc(-c2oc3c(CC=C(C)C)c(O[C@@H]4O[C@H](CO)[C@@H](O)[C@H](O)[C@H]4O)cc(O)c3c(=O)c2O[C@@H]2O[C@@H](C)[C@H](O)[C@@H](O)[C@H]2O)cc1
inactive: all assays above

C[C@H]1[C@H](C)CC[C@]2(C)CC[C@]3(C)C(=CC[C@@H]4[C@@]5(C)CC[C@H](O)C(C)(C)[C@@H]5CC[C@]43C)[C@H]12
inactive: all assays above

C=C[C@]1(C)CC[C@@]2(C)C3=CCC[C@](C)(CO)[C@@H]3CC[C@@H]2C1
inactive: all assays above

C=C(C)C(C)(C)CC[C@@H](C)[C@H]1CC[C@@]2(C)[C@@H]3CC[C@H]4C(C)(C)C(=O)CC[C@]4(C)C3=CC[C@]12C
inactive: all assays above

CC(C)=CCOc1c2occc2cc2ccc(=O)oc12
inactive: all assays above

O=C(O)c1cc(O)c(O)c(O)c1
inactive: all assays above

COc1ccc(-c2cc(=O)c3c(O)cc(O[C@H]4O[C@@H](CO)[C@H](O)[C@@H](O)[C@@H]4O)cc3o2)cc1O
inactive: all assays above

COc1ccc(C(=O)O[C@H]2[C@@H]3C=CO[C@@H](O[C@@H]4O[C@H](CO)[C@@H](O)[C@H](O)[C@H]4O)[C@@H]3[C@@]3(CO)O[C@@H]23)cc1OC
inactive: all assays above

CC(C)=CCC[C@](C)(O[C@@H]1O[C@H](CO[C@@H]2O[C@H](CO)[C@@H](O)[C@H](O)[C@H]2O)[C@@H](O)[C@H](O)[C@H]1O)[C@H]1CC[C@]2(C)[C@@H]1[C@H](O)C[C@@H]1[C@@]3(C)CC[C@H](O[C@@H]4O[C@H](CO)[C@@H](O)[C@H](O)[C@H]4O)C(C)(C)[C@@H]3CC[C@]12C
inactive: all assays above

C=C(C)[C@@H]1CC[C@]2(C(=O)O)CC[C@]3(C)[C@H](CC[C@@H]4[C@@]5(C)CC[C@H](O)C(C)(C)[C@@H]5CC[C@]43C)[C@@H]12
inactive: all assays above

O=C(/C=C/c1ccc(O)cc1)c1ccc(O)cc1O
inactive: all assays above

O=c1c(-c2ccc(O[C@@H]3O[C@H](CO)[C@@H](O)[C@H](O)[C@H]3O)cc2)coc2cc(O)cc(O)c12
inactive: all assays above

CC[C@H](/C=C/[C@@H](C)[C@H]1CC[C@H]2[C@@H]3CC=C4C[C@@H](O)CC[C@]4(C)[C@H]3CC[C@]12C)C(C)C
inactive: all assays above

COc1ccc(-c2oc3c(CC=C(C)C)c(O)cc(O)c3c(=O)c2O)cc1
inactive: all assays above

Cc1cc(=O)c2c(O)c3c(cc2o1)OC(C)(C)[C@@H](O)C3
inactive: all assays above

CCCCCCCCCCCCC/C=C1/C(=O)O[C@H](C)[C@@H]1O
inactive: all assays above

CC(C)=CCc1c(O)c(CC=C(C)C)c2oc3c(O)cccc3c(=O)c2c1O
inactive: all assays above

O=c1c(O)c(-c2ccccc2)oc2cc(O)cc(O)c12
inactive: all assays above

C[C@H]1[C@@H](O)CC[C@@H]2[C@]1(C)CC[C@H]1[C@@]2(C)CC[C@@]2(C)[C@@H]3CC(C)(C)CC[C@]3(C)CC[C@]12C
inactive: all assays above

O=C(O[C@H]1[C@@H]2C=CO[C@@H](O[C@@H]3O[C@H](CO)[C@@H](O)[C@H](O)[C@H]3O)[C@@H]2[C@@]2(CO)O[C@@H]12)c1ccc(O)c(O)c1
inactive: all assays above

C=CCc1cc(OC)c(O)c(OC)c1
inactive: all assays above

O=C(/C=C/c1ccccc1)NCCCCNC(=O)c1ccc(O)cc1
inactive: all assays above

COc1c2c(cc3oc(C)cc(=O)c13)OC(C(C)(C)O[C@H]1O[C@@H](CO)[C@H](O)[C@@H](O)[C@@H]1O)C2 (some centres undefined)
inactive: all assays above

O=c1c(O[C@@H]2O[C@H](CO)[C@@H](O)[C@H](O)[C@H]2O)c(-c2ccc(O)c(O)c2)oc2cc(O)cc(O)c12
inactive: all assays above

COc1ccc(C(=O)O[C@H]2[C@@H]3C=CO[C@@H](O[C@@H]4O[C@H](CO)[C@@H](O)[C@H](O)[C@H]4O)[C@@H]3[C@@]3(CO)O[C@@H]23)cc1O
inactive: all assays above

O=C(O)[C@H]1O[C@@H](Oc2cc3oc(-c4ccc(O)cc4)cc(=O)c3c(O)c2O)[C@H](O)[C@@H](O)[C@@H]1O
inactive: all assays above

COc1ccc([C@@H]2CC(=O)c3c(O)cc(O)cc3O2)cc1O[C@@H]1O[C@H](CO[C@@H]2O[C@@H](C)[C@H](O)[C@@H](O)[C@H]2O)[C@@H](O)[C@H](O)[C@H]1O
inactive: all assays above
